Assays:
4T1 tumors = assay: In vivo photosensitizing; design: species or system BALB/c mice; details: 10 mice/group
Procedure, shortened: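 BALB/c mice received 1 × 10⁶ 4T1 cells s.c. in 50 μL PBS at the right shoulder. Treatment began at a mean tumor volume of 62.5 mm³ (50–70). Test compound given i.v. Unanesthetized, restrained mice were irradiated at 665 nm (1 cm² spot, 135 J/cm², 75 mW/cm²). Mice were checked daily for regrowth; volume = (L × W²)/2; mice euthanized at 400 mm³.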

[1] = test system: A431 cells (αvβ3 negative); assay: In vitro photosensitizing; format: cell-based, Human; details: A431, 2 h incubation, 665 nm light 0-2 J/cm2, MTT 48 h later
Procedure, shortened: (§1)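 Cells kept at 37°C in 5% CO₂ in medium with 10% FBS (4T1: RPMI-1640; A431: DMEM high glucose). Plated at 3000 cells/well and allowed to attach for 3 h. Test compound added at variable concentrations for 2 h in the dark, then replaced with drug-free medium. Irradiated with a 665 nm dye laser at 3.2 mW/cm². After 48 h in the dark: MTT for 4 h, DMSO, A570. Survival given as % of dark control; mean of 3 experiments, 6 wells each, SD.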

[2] = test system: 4T1 cells (αvβ3 positive); assay: In vitro photosensitizing; format: cell-based, Mouse; details: 4T1, 2 h incubation, 665 nm light 0-2 J/cm2, MTT 48 h later
Procedure, shortened: as §1

4T1 cells = assay: In vitro cell uptake by flow cytometry; format: cell-based, Mouse; details: 4T1, 2 h post incubation
U87 cells = assay: In vitro cell uptake by flow cytometry; format: cell-based, Human
Solubility in solvents = format: physicochemical
[3] = 0.25 μmol/kg, light at 24 h post injection

Substance | tumor cure at day 60 (4T1 tumors; [3]) | tumor cure at day 60 (4T1 tumors; 0.47 μmol/kg, light at 4 h post injection) | mice tumor-free on day 60 (4T1 tumors; light at 24 h post injection, Figure 7B) | in vitro phototoxicity compared to HPPH [1] | in vitro PDT efficacy among HPPH and conjugates 7, 8, 10 [2] | mice tumor-free on day 60 (4T1 tumors; light at 2 h post injection, Figure 7A) | cell uptake compared with HPPH (4T1 cells) | cell uptake among conjugates 7, 8 and 10 (U87 cells; U87, 400 nM and 800 nM, 2 h and 4 h post-incubation, flow cytometry) | cell uptake at 4 h versus 2 h incubation (U87 cells; U87, Figure S10) | dissolution in common polar solvents (Solubility in solvents) | solubility in DMSO (Solubility in solvents)
3-(1′-hexyloxyethyl)-3-devinylpyropheophorbide-a [HPPH] | did not produce any cures | no cures | 4/10 |  |  |  |  |  |  |  | 
3-devinyl-3-{1′-(hexyloxy)ethyl}pyropheophorbide-a–cyclo(RGDfK) conjugate [conjugate 7] | did not produce any cures |  |  | less effective | most effective | 8/10 | comparable | highest uptake | significantly more at 4h |  | 
HPPH–cyclo(RGDfK) conjugate [conjugate 8] |  |  |  |  |  |  |  |  |  | unsuccessful | partly soluble

From paper PMC3148296 (Molecular pharmaceutics, 2011)
